DDE Tn7 FP inh = inhibitors of Tn7 peptide binding to human fibrin DD(E). P02675. FP displacement of FITC-Tn7 peptide from fibrin DD(E); 0% = median of compound wells per plate. inhibition, % at 8.3 µM. actives 0.13% (n = 370,000). AID 720508;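 active = inhibition above the mean of compounds falling within the control limits plus 3 SD of them, cut at about 14% in these data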;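 note: 0% = plate median of compound wells and 100% = 10 µM Aha-Tn7 peptide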
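System: human fibrin DD(E); quantity: Fibrin-DD(E) at 2 µM final; also added: fluorescent Tn7 probe at 0.1 µM; compound dosing: single nominal test concentration of 8.3 µM per compound; schedule: 10 min preincubation, 3 h with tracer, room temperature; detection: fluorescence polarization of the labelled Tn7 tracer; repeats: one replicate per compound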
UHRF1 binding = blocks human UHRF1 binding to methylated DNA. Q96T88. UHRF1 binding to methylated oligo, TR-FRET. inhibition, % at 4.4 µM. actives 0.75% (n = 370,000); in the data active = inhibition above about 21%;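 note: UHRF1 SRA domain binding a hemimethylated CpG hairpin DNA probe; 0% = median of test compound wells and 100% = reference inhibitor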
Target sequence (Q96T88 whole entry, looked up, the tested form may be a part): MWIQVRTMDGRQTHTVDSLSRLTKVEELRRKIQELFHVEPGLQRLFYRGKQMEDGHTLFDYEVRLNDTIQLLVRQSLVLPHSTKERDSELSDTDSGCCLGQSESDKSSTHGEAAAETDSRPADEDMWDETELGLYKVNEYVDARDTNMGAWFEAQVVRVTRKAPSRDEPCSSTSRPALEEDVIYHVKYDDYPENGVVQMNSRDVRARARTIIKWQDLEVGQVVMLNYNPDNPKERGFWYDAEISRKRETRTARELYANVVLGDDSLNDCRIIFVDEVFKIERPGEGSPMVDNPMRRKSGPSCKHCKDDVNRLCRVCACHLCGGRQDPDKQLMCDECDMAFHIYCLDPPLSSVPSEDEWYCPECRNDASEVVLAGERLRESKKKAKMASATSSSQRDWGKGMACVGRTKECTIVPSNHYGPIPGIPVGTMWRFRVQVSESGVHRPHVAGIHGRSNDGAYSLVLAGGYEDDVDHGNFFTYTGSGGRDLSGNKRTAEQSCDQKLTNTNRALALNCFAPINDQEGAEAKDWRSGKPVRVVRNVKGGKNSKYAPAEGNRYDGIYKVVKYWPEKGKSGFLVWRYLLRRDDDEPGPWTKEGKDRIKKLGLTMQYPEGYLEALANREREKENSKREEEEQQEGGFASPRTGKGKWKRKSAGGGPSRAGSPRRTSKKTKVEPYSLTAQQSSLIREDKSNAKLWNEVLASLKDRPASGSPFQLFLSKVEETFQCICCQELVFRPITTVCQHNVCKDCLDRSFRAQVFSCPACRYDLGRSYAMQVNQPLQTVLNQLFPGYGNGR
LEDGF integ inh = blocks HIV-1 LEDGF/p75-dependent DNA integration | AID 743269 | actives 0.64% (n = 370,000) | inhibition, % at 3.7 µM | TR-FRET IN-LEDGF/p75 DNA integration, Eu/Cy5;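 active = inhibition above the screen-wide mean plus 3 SD, cut at about 13% in these data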;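 note: signal is the Cy5 over europium emission ratio at 671 and 618 nm; 0% = plate median of compound wells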
Tn6 DDE FP = DD(E)-Tn6 binding inhibition, primary FP screen; P02675; Fibrin DD(E) TRITC-Tn6 fluorescence polarization displacement; inhibition, % at 8.3 µM; actives 0.21% (n = 370,000); AID 720509;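 active = inhibition above a per-campaign cutoff: mean of compounds within control limits plus 3 SD, cut at about 15% in these data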;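 note: 0% = median of all compound wells on the plate and 100% = blocking peptide control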
TDP2 absorb = TDP2 (human) inhibition, absorbance primary screen. recombinant TDP2, T5PNP hydrolysis, p-nitrophenol absorbance 415 nm. inhibition, % at 12.8 µM. actives 0.34% (n = 370,000);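 active = inhibition above the mean of all tested compounds plus 3 SD, set per campaign, cut at about 25% in these data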;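 note: 0% = DMSO with enzyme and 100% = buffer with substrate but no TDP2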
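Assay system: recombinant human TDP2 / Reagent: T5PNP substrate at 5 mM, a TopII-DNA adduct mimic / Measured by: epi absorbance from released p-nitrophenol / Evaluation: % inhibition relative to enzyme-containing and enzyme-free wells / Control set: enzyme-free and DMSO wells / Replicates: each compound tested once, singlicate / Schedule: enzyme reaction with compound for 2 h at 37 °C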
MBD2 DNA inh = inhibitors of human MBD2 binding to methylated oligonucleotide; AID 686964; Q9UBB5; actives 0.31% (n = 370,000); TR-FRET; inhibition, % at 4.4 µM; in the data active = inhibition above about 13%
IN multimer act = HIV-1 integrase multimerization activation, counter-screen. shares compounds with LEDGF integ inh. TR-FRET HIV-1 integrase multimerization, biochemical. activation, % at 7.7 µM. actives 17% (n = 2,000). AID 1053131; in the data active = activation above about 8.9%
TRFRET interf = optically interferes with TR-FRET readout in LEDGF counter-screen; 2,000 tested, under 10 active; inhibition, % at 7.7 µM; TR-FRET optical interference counterscreen, HIV-1 IN multimerization; shares compounds with LEDGF integ inh;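 active = inhibition above the mean over all tested compounds plus 3 SD, which no compound reached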;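 note: 0% = integrase with antibodies and DMSO and 100% = antibodies without integrase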
IN-LEDGF confirm = LEDGF/p75-dependent HIV-1 integration inhibition, confirmation; shares compounds with LEDGF integ inh; TR-FRET LEDGF/p75-dependent HIV-1 integration, biochemical; inhibition, % at 3.7 µM; actives 36% (n = 2,000); AID 1053136; in the data active = inhibition above about 14%
Numbers without * were called inactive; . = no result given. Sampled rows, rich in hits. Any-hit rate of the full collection: about 1.9%.

SMILES	DDE Tn7 FP inh	UHRF1 binding	LEDGF integ inh	Tn6 DDE FP	TDP2 absorb	MBD2 DNA inh	IN multimer act	TRFRET interf	IN-LEDGF confirm
C/C(=N/NC(=O)c1cc(O)c(O)c(O)c1)c1ccc([N+](=O)[O-])cc1	1.6	21.9*	31.2*	-6.5	-2.0	4.7	19.4*	-97.9	51.3*
COCc1[nH]nc2c1C(c1cccc(C(F)(F)F)c1)NC2=O (centres undefined)	7.3	-1.8	-2.9	-0.5	8.7	3.0	.	.	.
COc1cccc(CN2C(=O)CCC2(C)C(=O)NC2CCCC2)c1 (centres undefined)	-1.3	-2.4	22.1*	-9.1	1.3	-1.8	0.5	-2.5	2.9
O=C(OC12CCCN(C1)/C(=C/c1ccc(Cl)cc1)C2)c1ccco1 (centres undefined)	3.5	6.1	-1.7	-5.1	-7.4	0.4	.	.	.
N#Cc1c(N)[nH]c(C(=O)c2ccccc2)c1-c1ccccc1Br	6.1	-2.7	31.9*	-2.5	5.0	-7.1	-0.3	1.6	-3.5
Cc1cn(-c2cc(NC(=O)c3ccc(C)c(Nc4nccc(-c5cccnc5)n4)c3)cc(C(F)(F)F)c2)cn1	1.0	-0.4	-1.1	6.0	6.5	0.9	.	.	.
CCOC(=O)c1ccc(NC(=O)c2nc[nH]c2C(=O)NC)cc1	-10.2	-1.5	18.3*	-4.3	-8.3	-5.0	0.0	0.2	-0.7
O=C(O)/C=C/C(=O)N1Cc2cc3ccccc3nc2C1	3.8	8.1	18.8*	-11.9	-4.9	9.8	0.2	-0.8	3.1
O=C(CCS(=O)(=O)c1ccccc1)Nc1nc(-c2ccccn2)cs1	1.0	-2.6	0.2	3.4	-4.6	0.1	.	.	.
C=CCN(CC=C)C(=S)NC(=O)c1ccc(-c2ccccc2)cc1	-1.8	-5.5	23.2*	3.9	3.5	2.4	0.1	-0.3	16.7*
CC1(c2nnnn2Cc2ccccc2)CCC(=O)N1CCc1c[nH]c2ccccc12 (centres undefined)	5.0	2.6	-3.1	4.3	-0.4	1.8	.	.	.
CCOC(=O)c1c2ccc(OCC(=O)N/N=C/c3ccc(Cl)cc3)cc2n2ccccc12	-0.9	10.2	14.1*	-12.4	7.7	9.6	-2.4	11.9	5.9
O=C(COc1ccc2ccccc2c1)NCCNC(=O)COc1ccc2ccccc2c1	0.4	-1.0	-0.1	6.2	-4.6	1.6	.	.	.
Cc1ccc(NC(=O)CN(c2ccccc2F)S(C)(=O)=O)cc1	-4.7	0.8	20.6*	-5.3	-5.8	3.8	-2.4	12.0	-4.3
Clc1ccc2oc(-c3cccnc3)nc2c1	5.9	-8.3	-0.2	1.8	5.7	-6.2	.	.	.
C/C(=N\NC(=O)c1ccccc1[N+](=O)[O-])c1ccc(Br)s1	-6.0	1.7	58.7*	-5.2	-3.7	1.7	-0.8	3.9	-7.4
Cn1c(CC(=O)Nc2ccccc2)n[nH]c1=S	-1.1	2.1	0.2	3.6	10.0	0.9	.	.	.
CCN(C(=O)C1CCCN(c2nnc(-n3cccc3)s2)C1)c1ccccc1C (centres undefined)	-12.6	4.4	1.5	-3.7	-10.8	2.7	.	.	.
COC(=O)Cc1c(C)nc2nc(Cc3ccccc3)[nH]n2c1=O	2.2	-2.4	14.1*	11.6	3.7	-2.6	0.7	-3.4	3.3
Nc1[nH]c(C(=O)c2ccccc2)c(-c2ccccc2Br)c1C(=O)NCc1ccc(-c2ccccc2)cc1	5.7	-5.9	-3.0	0.0	2.7	-0.1	.	.	.
O=c1[nH]c2cc3c(cc2cc1CN(Cc1nnnn1CC1CCCO1)C1CCCC1)OCO3 (centres undefined)	4.0	-0.6	-5.6	3.1	6.0	3.4	.	.	.
CC(C)CC1=NN2C(=N)/C(=C\c3coc4ccccc4c3=O)C(=O)N=C2S1	-5.9	-13.3	25.7*	-11.5	2.0	-3.3	0.2	-1.0	23.5*
O=C(/C=C(\Nc1ccc(Cl)c(C(F)(F)F)c1)c1ccccc1)c1ccccc1	-9.6	0.3	0.4	-0.2	1.4	-0.1	.	.	.
NC(=O)/C(=C\c1ccc([N+](=O)[O-])o1)c1ccco1	1.5	3.5	22.1*	4.8	-13.8	-6.1	5.7	-28.9	27.9*
COC(=O)[C@]12C[C@H](CC(=O)N3CCCC3)C(=O)N(Cc3ccc4c(c3)OCO4)C1=C[C@H](COCc1ccccc1)O[C@@H]2C	0.5	1.2	0.0	1.6	-1.0	6.6	.	.	.
SMILES	DDE Tn7 FP inh	UHRF1 binding	LEDGF integ inh	Tn6 DDE FP	TDP2 absorb	MBD2 DNA inh	IN multimer act	TRFRET interf	IN-LEDGF confirm
COc1cc2c(C#N)c(N3CCOCC3)nc(N)c2c(N)n1	-3.1	-11.0	1.9	-5.3	-3.6	-1.2	.	.	.
CCOc1ccc(-n2c(SCc3cccc4ccccc34)nnc2-c2ccc(C)cc2)cc1	2.1	0.3	2.0	-6.3	-10.6	7.7	.	.	.
C[C@@H]1CCN(C2CC2)S(=O)(=O)c2c(cccc2N2CCC[C@@H]2CO)O1	-5.4	-4.1	3.5	2.6	-4.5	0.3	.	.	.
COc1cc(/C=C2\CCCc3c2nc2ccccc2c3C(=O)O)cc(Br)c1O	-2.1	-2.4	-2.8	5.0	7.2	0.1	.	.	.
O=C1NC(=Nc2ccc(O)cc2)S/C1=C\C=C\c1ccco1	-2.6	5.1	38.5*	-9.2	18.0	-4.5	18.5*	-93.0	53.2*
CCCCCCCCN1C(=O)[C@@H](CC(=O)N2CCCC2)C[C@@]2(C(=O)OC)C1=C[C@H](C1CCCC1)O[C@@H]2C	3.8	0.5	-2.8	1.6	1.3	-0.1	.	.	.
CC(C)c1cccc(-c2csc(C(C)(O)c3ccccc3)n2)c1 (centres undefined)	8.4	0.7	16.2*	1.1	-2.8	1.1	0.2	-1.0	-10.3
CCOc1cccc(CNn2cnnc2)c1OCc1ccccc1Cl	10.7	-1.1	-0.2	2.3	1.2	2.2	.	.	.
CN1C2CCCC1CC(NC(=O)c1nn(C)c3ccccc13)C2 (centres undefined)	0.0	2.4	-1.7	7.6	0.9	3.4	.	.	.
O=S(=O)(Nc1ccc(Cc2ccncc2)cc1)N1CCCC1	0.1	-0.8	24.9*	1.1	9.1	-0.7	1.2	-4.5	1.8
COCc1cc(N2CCN(C(=O)OC(C)(C)C)C[C@H]2C)ccc1N1C[C@@H](C)O[C@@H](C)C1	-0.4	6.2	-2.7	-0.6	2.5	-0.6	.	.	.
C=CCN1C(=O)[C@@H](CC(=O)NCCCOC)[C@]2(C(=O)OC)CCCCC=C12	-7.0	4.7	2.5	-2.1	-3.4	-3.9	.	.	.
C(=N\NC1=Nc2cccc3cccc1c23)/c1ccccc1	6.8	1.4	19.2*	-9.4	-1.0	0.2	0.3	-1.4	-6.9

From PubChem BioAssay
